# Compound activity: PubChem BioAssay, several laboratories
# This is a sample that favours compounds with a hit; in the whole collection about 2.6% have one here.
# PAD4 inh – human PAD4 inhibitors, primary screen, biochemical, fluorescence polarization, 1536-well format | recombinant PAD4, RCA probe fluorescence polarization | hit rate 0.41% among 330,000 | inhibition, % at 6.36 µM | AID 485272, 2010 | Protein-arginine deiminase type-4 (Homo sapiens), Q9UM07;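 active means percent inhibition above a cutoff equal to the mean of all tested compounds plus 3 SD, cut at about 15% in these data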;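 further: 0% = PAD4 with RCA probe and DMSO and 100% = probe without PAD4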
# TDP2 absorb – human TDP2 enzyme inhibitors, primary screen, biochemical, epi absorbance, recombinant enzyme; Tyrosyl-DNA phosphodiesterase 2 (Homo sapiens), O95551; T5PNP hydrolysis, p-nitrophenol absorbance 415 nm; inhibition, % at 12.8 µM; hit rate 0.34% among 370,000;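 active means inhibition above the mean of all tested compounds plus 3 SD, set per campaign, cut at about 25% in these data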;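 further: 0% = DMSO with enzyme and 100% = buffer with substrate but no TDP2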
# Target sequence (O95551 whole entry, looked up): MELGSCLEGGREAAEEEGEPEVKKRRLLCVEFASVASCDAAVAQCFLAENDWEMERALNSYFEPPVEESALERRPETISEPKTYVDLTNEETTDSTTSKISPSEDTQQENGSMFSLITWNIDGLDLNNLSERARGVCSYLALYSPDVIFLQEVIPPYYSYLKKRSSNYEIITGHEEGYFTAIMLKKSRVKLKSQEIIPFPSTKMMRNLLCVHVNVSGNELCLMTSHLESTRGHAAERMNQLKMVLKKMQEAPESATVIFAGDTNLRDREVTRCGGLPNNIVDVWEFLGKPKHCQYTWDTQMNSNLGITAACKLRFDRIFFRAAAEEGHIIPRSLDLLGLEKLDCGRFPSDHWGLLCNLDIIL
#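 Evaluation: % inhibition relative to enzyme-containing and enzyme-free wells. Material: recombinant human TDP2. Benchmarks: enzyme-free and DMSO wells. Timing: enzyme reaction with compound for 2 h at 37 °C. Compound dosing: 12.8 µM only. Measured by: p-Nitrophenol epi absorbance. Reagent: T5PNP substrate at 5 mM, a TopII-DNA adduct mimic. Replication: single well per compound.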
# Apaf1 inhib – inhibitors of human Apaf-1 apoptosome, primary screen, biochemical, DEVD-Rh110 fluorescence, uHTS | Apoptotic protease-activating factor 1 (Homo sapiens), O14727 | reconstituted apoptosome caspase-3 activity | hit rate 0.71% among 330,000 | inhibition, % at 20 µM; active means inhibition of at least 40% at 20 µM;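 further: plate controls were DMSO wells for no effect and DEVD-CHO caspase inhibitor wells for full effect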
#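 detection = Rh110 fluorescence intensity | test system = biochemical Apaf-1 apoptosome reconstitution | also added = cytochrome c and DEVD-Rh110 substrate | schedule = 30 min plus 50 min, RT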
# PRMT1 inh – PRMT1 methyltransferase inhibitors, primary screen, biochemical, fluorescence polarization; recombinant PRMT1, activity-based probe fluorescence polarization; inhibition, % at 2.79 µM; hit rate 1.3% among 370,000; AID 652257, 2013;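 active means inhibition above about 21% made by adding two undisclosed values, limit read from the data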
# GSTO1 counter – inhibitors of recombinant GSTO1, primary screen, counter-screen for RBBP9 inhibitor project, biochemical, fluorescence polarization | activity-based probe fluorescence polarization | hit rate 1.1% among 300,000 | inhibition, % at 5.96 µM | Glutathione S-transferase omega-1 (Homo sapiens), P78417;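 active means inhibition above the campaign mean inhibition plus 3 SD, cut at about 35% in these data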;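 further: 0% = GSTO1-1 with DMSO and 100% = wells lacking GSTO1-1 enzyme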
# PAD4 FP conf – human PAD4 inhibitors, confirmation, biochemical, fluorescence polarization; recombinant PAD4, RCA probe fluorescence polarization; shares compounds with PAD4 inh; inhibition, % at 6.36 µM; hit rate 28% among 1,200;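 active means mean inhibition across replicates above the hit cutoff set by the earlier primary screen, cut at about 15% in these data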;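 further: inhibitors block active-site labeling by the probe so polarization falls; 0% = PAD4 with probe and DMSO and 100% = probe without PAD4 enzyme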
# Apaf-1 inh conf2 – Apaf-1 inhibitors, single-dose retest, confirmation, biochemical, fluorescence, DEVD-Rh110, 20 µM; reconstituted apoptosome, caspase-3 DEVD-Rh110 fluorescence; inhibition, % at 20 µM; shares compounds with Apaf1 inhib; hit rate 25% among 1,800;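 active means mean inhibition of at least 40% at 20 µM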;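 further: plate controls were DMSO wells for no effect and DEVD-CHO caspase inhibitor control wells for full effect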
# Rh110 interf inh – Rh110 fluorescence interference by putative Apaf-1 inhibitors, confirmation, artefact control for Apaf-1 inhibitor project, biochemical, 20 µM; shares compounds with Apaf1 inhib; quenched caspase reaction; activation (fluorescence interference), % at 20 µM; 1,800 tested, under 10 active;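 active means signal rise of 40% or more at 20 µM, treated as a fluorescence artifact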
# Apaf1 inh interf – fluorescence interference of Apaf-1 inhibitor hits, dose response, artefact control for Apaf-1 inhibitor project | fluorescence interference counterscreen, Apaf-1 assay format | 460 tested, under 10 active | IC50, µM | shares compounds with Apaf1 inhib; call rule not given here
# PRMT1 confirm – PRMT1 methyltransferase inhibitors, confirmation, biochemical, fluorescence polarization, triplicate; hit rate 42% among 3,300; recombinant His-PRMT1, activity-based probe fluorescence polarization; shares compounds with PRMT1 inh; inhibition, % at 2.79 µM;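 active means mean inhibition across replicates above the hit cutoff derived for the earlier primary screen, cut at about 22% in these data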
# Active calls of the source: *; · = no result shown.
SMILES,PAD4 inh,TDP2 absorb,Apaf1 inhib,PRMT1 inh,GSTO1 counter,PAD4 FP conf,Apaf-1 inh conf2,Rh110 interf inh,others
NS(=O)(=O)c1ccc(NC(=O)CSC2=NC(=O)C(c3ccccc3)C(=O)N2)cc1 (stereo unspecified),14,1,-4,14,10,·,·,·,
CCCN(CCC)S(=O)(=O)c1ccc(C(=O)OCCN2C(=O)c3cccc4c(N5CCOCC5)ccc(c34)C2=O)cc1,-2,·,21,·,1,·,·,·,
COc1ccccc1-c1nc(C(=O)NCC2CCCO2)cc2c1[nH]c1ccccc12 (stereo unspecified),37*,·,-1,·,-17,33*,·,·,
Cc1cc2cc(CNS(=O)(=O)c3ccccc3)ccc2n1C,18*,-7,61*,0,5,1,12,5,
Cc1ccc(C)c2c1N(Cc1ccccc1)C(=O)C21OCCO1,-2,-11,18,1,10,·,·,·,
COc1ccc(Cc2nnc(Nc3ccccc3)s2)cc1Br,83*,0,19,6,36*,79*,·,·,
N#CC1=C2SCN(c3ccccc3)CN2C(=O)CC1c1ccccc1Cl (stereo unspecified),-1,0,18,20,6,·,·,·,
Cc1oc(-c2ccccc2F)nc1CS(=O)(=O)CC(=O)NCCCc1ccccc1,-1,2,17,-2,-2,·,·,·,
CC(=O)OCCNc1cc(SCc2ccco2)c2nonc2c1[N+](=O)[O-],16*,·,·,·,24,-4,·,·,
COc1ccc2nc(N(CCN(C)C)C(=O)c3ccc(C(=O)c4ccccc4)cc3)sc2c1,0,-1,17,1,-5,·,·,·,
CC(C)C[C@H]1CN(CCCC[C@@H]2CNC(=O)C(=O)N2CC2CCCCC2)C(=O)C(=O)N1CCC1CCCCC1,·,0,·,-3,·,·,·,·,
COc1ccc(C(=O)c2nccc3cc(OC)c(OC)cc23)cc1OC,61*,·,84*,·,·,25*,44*,-4,Apaf1 inh interf=>100
COC(=O)[C@]12C[C@H](CC(=O)NCc3ccc(OC)c(OC)c3)C(=O)N(Cc3ccco3)C1=C[C@H](COCc1ccccc1)O[C@@H]2C,·,2,·,4,·,·,·,·,
Cc1noc(NS(=O)(=O)c2ccc(NC(=O)CSc3nc4ccccc4s3)cc2)c1C,19*,17,2,40*,1,-5,·,·,PRMT1 confirm=37*
CCN(C(=S)NCc1ccccc1)c1cccc2ccccc12,-2,-13,9,-9,2,·,·,·,
C/C(=N\Nc1ccc(Cl)c(C(=O)O)c1)c1cccs1,0,-23,10,17,11,·,·,·,
CC(=NC1CCCC1)c1c(C)[nH]n(-c2nc3ccccc3s2)c1=O,19*,0,13,-3,-13,17*,·,·,
O=C(O)c1ccccc1NS(=O)(=O)c1cccc(-n2sc3ccccc3c2=O)c1,43*,8,27,94*,-95,33*,·,·,PRMT1 confirm=93*
